Assay results taken from ChEMBL document CHEMBL3232832, “Derivatives of dibenzothiophene for positron emission tomography imaging of α7-nicotinic acetylcholine receptors” (J Med Chem, 2013).

What was measured:
Brain [1] = assay: Drug uptake in CD-1 mouse other brain region at 70 uCi, iv administered 10 mins post SSR180711 challenge measured after 90 mins; format: ADME, organism-based; settings: in vivo, 1.5 h
Brain [2] = assay: Drug uptake in CD-1 mouse other brain regions at 70 uCi, iv after 90 mins in presence of nicotine; format: ADME, organism-based; settings: in vivo, 1.5 h
Cerebellum [3] = assay: Drug uptake in CD-1 mouse cerebellum at 0.07 mCi, iv after 90 mins co-administered with 3 mg/kg SSR180711; format: ADME, organism-based; set-up: dose 3 mg/kg, route intravenous; settings: in vivo, 1.5 h
Summary of the method: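 Male CD-1 mice (25–30 g), three per dose. Blocker in saline:ethanol 9:1 pH 5.5, given i.v. with [18F] radiotracer (70 µCi, SA 7900 mCi/µmol). Blocker doses 0, 0.02, 0.2, 1 and 3 mg/kg. Regions dissected 90 min later and gamma counted. Expressed as %ID/g, mean ± SD.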

Cortex [4] = assay: Drug uptake in CD-1 mouse cortex at 70 uCi, iv after 90 mins in presence of cytisine; format: ADME, organism-based; settings: in vivo, 1.5 h
Summary of the method: (§1)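 Male CD-1 mice, n=3. […] [18F] radiotracer (70 µCi, SA ~14000 mCi/µmol) given i.v. 5 min later. Regions harvested at 90 min, gamma counted, expressed as %ID/g.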

Brain [5] = assay: Drug uptake in CD-1 mouse other brain region at 70 uCi, iv administered 10 mins post ondansetron challenge measured after 90 mins; format: ADME, organism-based; settings: in vivo, 1.5 h
Summary of the method: (§2)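 Male CD-1 mice (25–30 g). […] Brains removed 90 min later and dissected on ice. Regions weighed and gamma-counted against injectate standards. Result as %ID/g, mean ± SD, n=3; ANOVA versus controls.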

Cortex [6] = assay: Drug uptake in CD-1 mouse cortex at 70 uCi, iv administered 10 mins post ketanserin challenge measured after 90 mins; format: ADME, organism-based; settings: in vivo, 1.5 h
Summary of the method: (§3)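 Male CD-1 mice, n=3. Drug at 2 mg/kg s.c. in saline:DMSO 5:1, with vehicle controls. [18F] radiotracer (70 µCi, SA ~14000 mCi/µmol) given i.v. 10 min later. Regions harvested 90 min after tracer, gamma counted, expressed as %ID/g. Compared by single-factor ANOVA.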

Hippocampus [7] = assay: Drug uptake in CD-1 mouse hippocampus at 70 uCi, iv administered 10 mins post SCH23390 challenge measured after 90 mins; format: ADME, organism-based; settings: in vivo, 1.5 h; summary of the method: as §3
[8] = Drug uptake in CD-1 mouse frontal cortex at 70 uCi, iv followed by compound washout by gamma-counting analysis; format: ADME, organism-based; settings: in vivo
Summary of the method: (§4)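 Male CD-1 mice (25–30 g), three per time point. [18F] radiotracer (70 µCi, SA 8000–12000 mCi/µmol, in 0.2 mL saline) given by tail vein. Killed at several times up to 90 min. Dissected regions weighed and gamma counted against injectate standards, giving %ID/g.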

Brain [9] = assay: Drug uptake in CD-1 mouse other brain region at 70 uCi, iv after 90 mins in presence of cytisine; format: ADME, organism-based; settings: in vivo, 1.5 h
Cortex [10] = assay: Drug uptake in CD-1 mouse cortex at 70 uCi, iv administered 10 mins post naltrindole challenge measured after 90 mins; format: ADME, organism-based; settings: in vivo, 1.5 h; summary of the method: as §3
Cerebellum [11] = assay: Drug uptake in CD-1 mouse cerebellum at 70 uCi, iv administered 10 mins post SSR180711 challenge measured after 90 mins; format: ADME, organism-based; settings: in vivo, 1.5 h
Hippocampus [12] = assay: Drug uptake in CD-1 mouse hippocampus at 70 uCi, iv administered 10 mins post SSR180711 challenge measured after 90 mins; format: ADME, organism-based; settings: in vivo, 1.5 h
Hippocampus [13] = assay: Drug uptake in CD-1 mouse hippocampus at 70 uCi, iv administered 10 mins post ketanserin challenge measured after 90 mins; format: ADME, organism-based; settings: in vivo, 1.5 h; summary of the method: as §3
Cortex [14] = assay: Drug uptake in CD-1 mouse cortex at 70 uCi, iv administered 10 mins post SSR180711 challenge measured after 90 mins; format: ADME, organism-based; settings: in vivo, 1.5 h
Cerebellum [15] = assay: Drug uptake in CD-1 mouse cerebellum at 70 uCi, iv after 90 mins in presence of cytisine; format: ADME, organism-based; settings: in vivo, 1.5 h; summary of the method: as §1
Hippocampus [16] = assay: Drug uptake in CD-1 mouse hippocampus at 70 uCi, iv followed by compound washout by gamma-counting analysis; format: ADME, organism-based; settings: in vivo; summary of the method: as §4
Brain [17] = assay: Drug uptake in CD-1 mouse other brain region at 70 uCi, iv administered 10 mins post ketanserin challenge measured after 90 mins; format: ADME, organism-based; settings: in vivo, 1.5 h; summary of the method: as §2
Cerebellum [18] = assay: Drug uptake in CD-1 mouse cerebellum at 0.07 mCi, iv after 90 mins in presence of 7-(1,4-Diazabicyclo[3.2.2]nonan-4-yl)-2-fluorodibenzo[b,d]-thiophene 5,5-Dioxide; format: ADME, organism-based; settings: in vivo, 1.5 h
Summary of the method: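 Male CD-1 mice, n=3. [18F] radiotracer (70 µCi, 0.2 mL) given i.v. together with unlabeled blocker in saline pH 5.5. Brain regions dissected at 90 min, gamma counted, expressed as %ID/g.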

Cerebellum [19] = assay: Drug uptake in CD-1 mouse cerebellum at 70 uCi, iv administered 10 mins post naltrindole challenge measured after 90 mins; format: ADME, organism-based; settings: in vivo, 1.5 h; summary of the method: as §3
Hippocampus [20] = assay: Drug uptake in CD-1 mouse hippocampus at 70 uCi, iv administered 10 mins post ondansetron challenge measured after 90 mins; format: ADME, organism-based; settings: in vivo, 1.5 h; summary of the method: as §3
Brain [21] = assay: Drug uptake in CD-1 mouse other brain regions at 0.07 mCi, iv after 90 mins co-administered with SSR180711; format: ADME, organism-based; settings: in vivo, 1.5 h
Summary of the method: (§5)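 Male CD-1 mice. [18F]tracer (0.07 mCi, SA 7900 mCi/µmol, 0.2 mL) co-injected i.v. with blocker at 0 (vehicle), 0.02, 0.2, 1 or 3 mg/kg. Blocker dissolved in saline:alcohol 9:1, pH 5.5. Brain regions harvested at 90 min and gamma-counted. %ID/g, mean ± SD, n=3 per dose; ANOVA versus controls.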

Cortex [22] = assay: Drug uptake in CD-1 mouse cortex at 70 uCi, iv after 90 mins in presence of nicotine; format: ADME, organism-based; settings: in vivo, 1.5 h; summary of the method: as §1
Cerebellum [23] = assay: Drug uptake in CD-1 mouse cerebellum at 70 uCi, iv administered 10 mins post ondansetron challenge measured after 90 mins; format: ADME, organism-based; settings: in vivo, 1.5 h; summary of the method: as §3
Cerebellum [24] = assay: Ratio of clearance in CD-1 mouse cerebellum to clearance in CD-1 mouse other brain tissues at 70 uCi, iv followed by compound washout after 90 mins by gamma-counting analysis; format: ADME, organism-based; settings: in vivo, 1.5 h
Summary of the method: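 CD-1 mouse baseline biodistribution after i.v. [18F]radioligand (70 µCi, 8000–12000 mCi/µmol, in 0.2 mL saline), three mice per time point to 90 min. Regional gamma-counting gave %ID/g, and each region was expressed as a ratio to cerebellum.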

Hippocampus [25] = assay: Drug uptake in CD-1 mouse hippocampus at 70 uCi, iv after 90 mins in presence of cytisine; format: ADME, organism-based; settings: in vivo, 1.5 h; summary of the method: as §1
Cerebellum [26] = assay: Drug uptake in CD-1 mouse cerebellum at 70 uCi, iv administered 10 mins post SCH23390 challenge measured after 90 mins; format: ADME, organism-based; settings: in vivo, 1.5 h; summary of the method: as §3
[27] = Drug uptake in CD-1 mouse superior and inferior colliculus at 70 uCi, iv administered 10 mins post spiperone challenge measured after 90 mins; format: ADME, organism-based; settings: in vivo, 1.5 h; summary of the method: as §2
[28] = Drug uptake in CD-1 mouse superior and inferior colliculus at 0.07 mCi, iv after 90 mins co-administered with SSR180711; format: ADME, organism-based; settings: in vivo, 1.5 h; summary of the method: as §5
Nucleic Acid = assay: Ratio of drug uptake from cortex to cerebellum in CD-1 mouse after 90 mins; format: ADME, tissue-based; settings: 1.5 h
[29] = Drug uptake in CD-1 mouse superior and inferior colliculus at 70 uCi, iv administered 10 mins post SCH23390 challenge measured after 90 mins; format: ADME, organism-based; settings: in vivo, 1.5 h; summary of the method: as §2
Cerebellum [30] = assay: Drug uptake in CD-1 mouse cerebellum at 70 uCi, iv followed by compound washout by gamma-counting analysis; format: ADME, organism-based; settings: in vivo; summary of the method: as §4
Hippocampus [31] = assay: Drug uptake in CD-1 mouse hippocampus at 0.07 mCi, iv after 90 mins relative to drug uptake in CD-1 mouse cerebellum; format: ADME, organism-based; settings: in vivo, 1.5 h

For O=S1(=O)c2cc(N3CCN4CCC3CC4)ccc2-c2cccc([18F])c21, the Drug uptake (Brain [1]) was “Not Active”, the Drug uptake (Brain [2]) was “Not Active” and the Drug uptake (Cerebellum [3]) was “Not Active”. For the same molecule, the Drug uptake (Cortex [4]) was “Not Active”, the Drug uptake (Brain [5]) was “Active” and the Drug uptake (Cortex [6]) was “Active”. For the same molecule, the Drug uptake (Hippocampus [7]) was “Active”, the Drug uptake [8] was “Active” and the Drug uptake (Brain [9]) was “Not Active”. For the same molecule, the Drug uptake (Cortex [10]) was “Active”, the Drug uptake (Cerebellum [11]) was “Not Active” and the Drug uptake (Hippocampus [12]) was “Not Active”. The Drug uptake (Hippocampus [13]) was “Active”, the Drug uptake (Cortex [14]) was “Not Active” and the Drug uptake (Cerebellum [15]) was “Not Active”. For the same molecule, the Drug uptake (Hippocampus [16]) was “Active”, the Drug uptake (Brain [17]) was “Active” and the Drug uptake (Cerebellum [18]) was “Active”. For the same molecule, the Drug uptake (Cerebellum [19]) was “Active”, the Drug uptake (Hippocampus [20]) was “Active” and the Drug uptake (Brain [21]) was “Not Active”. The Drug uptake (Cortex [22]) was “Not Active”, the Drug uptake (Cerebellum [23]) was “Active” and the Ratio (Cerebellum [24]) was 10. The Drug uptake (Hippocampus [25]) was “Not Active”, the Drug uptake (Cerebellum [26]) was “Active” and the Drug uptake [27] was “Active”. The Drug uptake [28] was “Not Active”, the Ratio (Nucleic Acid) was 5.3 and the Drug uptake [29] was “Active”. For the same molecule, the Drug uptake (Cerebellum [30]) was “Active” and the Drug uptake (Hippocampus [31]) was 94%.
